From ChEMBL document CHEMBL1123663, “Double-headed haptens with pyrocatechol (poison ivy like) and methylene lactone functional groups: a search for skin-tolerance inducers” (1987)

Experiments:
Type in all cases: functional
Cavia porcellus [1] = species on record: Cavia porcellus; experiment: Open epicutaneous test for sensitization as average skin reaction in presence of bihapten 1 as sensitizer on guinea pigs; Value indicates number of animals
Procedure, shortened: (§1)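 Female Himalayan spotted guinea pigs (300–500 g) sensitized with three intradermal nuchal injections (0.1 mL) on alternate days of the hapten (2.5% w/v) emulsified 1:1 in Freund's complete adjuvant/saline. Elicitation by open epicutaneous test with the hapten at 2% w/v in 4:1 acetone/olive oil. Eight animals per group, with FCA-treated controls. Average skin reaction is the sum of test scores divided by the number of animals tested.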

Cavia porcellus [2] = species on record: Cavia porcellus; experiment: Open epicutaneous test for sensitization as average skin reaction in presence of lactone 8 (pretreated with bihapten 1) as sensitizer on guinea pigs; Value indicates number of animals; procedure, shortened: as §1
Cavia porcellus [3] = species on record: Cavia porcellus; experiment: Open epicutaneous test for sensitization as average skin reaction in presence of lactone 8 as sensitizer on guinea pigs; Value indicates number of animals; procedure, shortened: as §1
Cavia porcellus [4] = species on record: Cavia porcellus; experiment: Open epicutaneous test for sensitization in presence of bihapten 1 as sensitizer on guinea pigs as number of positive animals responded; procedure, shortened: as §1
Cavia porcellus [5] = species on record: Cavia porcellus; experiment: Open epicutaneous test for sensitization in presence of lactone 8 (pretreated with bihapten 1) as sensitizer on guinea pigs as number of positive animals responded; procedure, shortened: as §1
Cavia porcellus [6] = species on record: Cavia porcellus; experiment: Open epicutaneous test for sensitization in presence of lactone 8 as sensitizer on guinea pigs as number of positive animals responded; procedure, shortened: as §1
Cavia porcellus [7] = species on record: Cavia porcellus; experiment: Open epicutaneous test for sensitization in presence of bihapten 1 as sensitizer on guinea pigs with skin intensity test scale (definite erythema covering the whole test area); Value indicates number of animals; procedure, shortened: as §1
Cavia porcellus [8] = species on record: Cavia porcellus; experiment: Open epicutaneous test for sensitization in presence of bihapten 1 as sensitizer on guinea pigs with skin intensity test scale (slight erythema not covering the whole test area); Value indicates number of animals; procedure, shortened: as §1
Cavia porcellus [9] = species on record: Cavia porcellus; experiment: Open epicutaneous test for sensitization in presence of lactone 8 (pretreated with bihapten 1) as sensitizer on guinea pigs with skin intensity test scale (definite erythema covering the whole test area); Value indicates number of animals; procedure, shortened: as §1
Cavia porcellus [10] = species on record: Cavia porcellus; experiment: Open epicutaneous test for sensitization in presence of lactone 8 (pretreated with bihapten 1) as sensitizer on guinea pigs with skin intensity test scale (erythema plus swelling going well beyond); Value indicates number of animals; procedure, shortened: as §1
Cavia porcellus [11] = species on record: Cavia porcellus; experiment: Open epicutaneous test for sensitization in presence of bihapten 1 as sensitizer on guinea pigs with skin intensity test scale (erythema plus swelling going well beyond); Value indicates number of animals; procedure, shortened: as §1
Cavia porcellus [12] = species on record: Cavia porcellus; experiment: Open epicutaneous test for sensitization in presence of lactone 8 (pretreated with bihapten 1) as sensitizer on guinea pigs with skin intensity test scale (erythema plus swelling of the test area); Value indicates number of animals; procedure, shortened: as §1
Cavia porcellus [13] = species on record: Cavia porcellus; experiment: Open epicutaneous test for sensitization in presence of lactone 8 (pretreated with bihapten 1) as sensitizer on guinea pigs with skin intensity test scale (no reaction); Value indicates number of animals; procedure, shortened: as §1
Cavia porcellus [14] = species on record: Cavia porcellus; experiment: Open epicutaneous test for sensitization in presence of lactone 8 (pretreated with bihapten 1) as sensitizer on guinea pigs with skin intensity test scale (slight erythema not covering the whole test area); Value indicates number of animals; procedure, shortened: as §1
Cavia porcellus [15] = species on record: Cavia porcellus; experiment: Open epicutaneous test for sensitization in presence of bihapten 1 as sensitizer on guinea pigs with skin intensity test scale (erythema plus swelling of the test area); Value indicates number of animals; procedure, shortened: as §1
Cavia porcellus [16] = species on record: Cavia porcellus; experiment: Open epicutaneous test for sensitization in presence of bihapten 1 as sensitizer on guinea pigs with skin intensity test scale (no reaction); Value indicates number of animals; procedure, shortened: as §1
Cavia porcellus [17] = species on record: Cavia porcellus; experiment: Open cutaneous test for sensitization in presence of lactone 8 as sensitizer on guinea pigs with skin intensity test scale (definite erythema covering the whole test area); Value indicates number of animals; procedure, shortened: as §1
Cavia porcellus [18] = species on record: Cavia porcellus; experiment: Open cutaneous test for sensitization in presence of lactone 8 as sensitizer on guinea pigs with skin intensity test scale (erythema plus swelling going well beyond); Value indicates number of animals; procedure, shortened: as §1
Cavia porcellus [19] = species on record: Cavia porcellus; experiment: Open cutaneous test for sensitization in presence of lactone 8 as sensitizer on guinea pigs with skin intensity test scale (erythema plus swelling of the test area); Value indicates number of animals; procedure, shortened: as §1
Cavia porcellus [20] = species on record: Cavia porcellus; experiment: Open cutaneous test for sensitization in presence of lactone 8 as sensitizer on guinea pigs with skin intensity test scale (no reaction); Value indicates number of animals; procedure, shortened: as §1
Cavia porcellus [21] = species on record: Cavia porcellus; experiment: Open cutaneous test for sensitization in presence of lactone 8 as sensitizer on guinea pigs with skin intensity test scale (slight erythema not covering the whole test area); Value indicates number of animals; procedure, shortened: as §1
Cavia porcellus [22] = species on record: Cavia porcellus; experiment: Open epicutaneous test for sensitization in presence of bihapten 1 as sensitizer on guinea pigs with skin intensity test scale (erythema plus swelling going well beyond the); Value indicates number of animals; procedure, shortened: as §1
Cavia porcellus [23] = species on record: Cavia porcellus; experiment: Open epicutaneous test for sensitization in presence of lactone 8 (pretreated with bihapten 1)as sensitizer on guinea pigs with skin intensity test scale (definite erythema covering the whole test area); Value indicates number of animals; procedure, shortened: as §1
Cavia porcellus [24] = species on record: Cavia porcellus; experiment: Open epicutaneous test for sensitization in presence of lactone 8 (pretreated with bihapten 1)as sensitizer on guinea pigs with skin intensity test scale (erythema plus swelling going well beyond); Value indicates number of animals; procedure, shortened: as §1
Cavia porcellus [25] = species on record: Cavia porcellus; experiment: Open epicutaneous test for sensitization in presence of lactone 8 (pretreated with bihapten 1)as sensitizer on guinea pigs with skin intensity test scale (erythema plus swelling of the test area); procedure, shortened: as §1
Cavia porcellus [26] = species on record: Cavia porcellus; experiment: Open epicutaneous test for sensitization in presence of lactone 8 (pretreated with bihapten 1)as sensitizer on guinea pigs with skin intensity test scale (no reaction); Value indicates number of animals; procedure, shortened: as §1
Cavia porcellus [27] = species on record: Cavia porcellus; experiment: Open epicutaneous test for sensitization in presence of lactone 8 as sensitizer on guinea pigs with skin intensity test scale (definite erythema covering the whole test area); Value indicates number of animals; procedure, shortened: as §1
Cavia porcellus [28] = species on record: Cavia porcellus; experiment: Open epicutaneous test for sensitization in presence of lactone 8 as sensitizer on guinea pigs with skin intensity test scale (erythema plus swelling going well beyond); Value indicates number of animals; procedure, shortened: as §1
Cavia porcellus [29] = species on record: Cavia porcellus; experiment: Open epicutaneous test for sensitization in presence of lactone 8 as sensitizer on guinea pigs with skin intensity test scale (erythema plus swelling of the test area); Value indicates number of animals; procedure, shortened: as §1
Cavia porcellus [30] = species on record: Cavia porcellus; experiment: Open epicutaneous test for sensitization in presence of lactone 8 as sensitizer on guinea pigs with skin intensity test scale (slight erythema not covering the whole test area); Value indicates number of animals; procedure, shortened: as §1
Cavia porcellus [31] = species on record: Cavia porcellus; experiment: Open epicutaneous test for sensitization in presence of lactone 8 as sensitizer on guinea pigs with skin intensity test scale (no reaction); Value indicates number of animals; procedure, shortened: as §1
Cavia porcellus [32] = species on record: Cavia porcellus; experiment: Open cutaneous test for sensitization in presence of lactone 8 (pretreated with bihapten 1)as sensitizer on guinea pigs with skin intensity test scale (slight erythema not covering the whole test area); Value indicates number of animals; procedure, shortened: as §1

## C=C1CC(CCCCCCCCCc2cccc(OC)c2OC)OC1=O (configuration not stated)
Cavia porcellus [1]
  Average for skin reaction: 0
Cavia porcellus [2]
  Average for skin reaction: 0.6
Cavia porcellus [3]
  Average for skin reaction: 3
Cavia porcellus [4]
  No. of positive animals: 0
Cavia porcellus [5]
  No. of positive animals: 8
Cavia porcellus [6]
  No. of positive animals: 8
Cavia porcellus [7]
  Skin reaction: 0
Cavia porcellus [8]
  Skin reaction: 0
Cavia porcellus [9]
  Skin reaction: 2
Cavia porcellus [10]
  Skin reaction: 0
Cavia porcellus [11]
  Skin reaction: 0
Cavia porcellus [12]
  Skin reaction: 0
Cavia porcellus [13]
  Skin reaction: 0
Cavia porcellus [14]
  Skin reaction: 6
Cavia porcellus [15]
  Skin reaction: 0
Cavia porcellus [16]
  Skin reaction: 0
Cavia porcellus [17]
  Skin reaction: 0
Cavia porcellus [18]
  Skin reaction: 8
Cavia porcellus [19]
  Skin reaction: 0
Cavia porcellus [20]
  Skin reaction: 0
Cavia porcellus [21]
  Skin reaction: 0

## C=C1CC(CCCCCCCCCc2cccc(O)c2O)OC1=O (configuration not stated)
Cavia porcellus [1]
  Average for skin reaction: 1
Cavia porcellus [2]
  Average for skin reaction: 1
Cavia porcellus [3]
  Average for skin reaction: 1.6
Cavia porcellus [4]
  No. of positive animals: 8
Cavia porcellus [5]
  No. of positive animals: 8
Cavia porcellus [6]
  No. of positive animals: 8
Cavia porcellus [7]
  Skin reaction: 8
Cavia porcellus [22]
  Skin reaction: 0
Cavia porcellus [8]
  Skin reaction: 0
Cavia porcellus [23]
  Skin reaction: 8
Cavia porcellus [24]
  Skin reaction: 0
Cavia porcellus [25]
  Skin reaction: 0
Cavia porcellus [26]
  Skin reaction: 0
Cavia porcellus [27]
  Skin reaction: 3
Cavia porcellus [28]
  Skin reaction: 0
Cavia porcellus [29]
  Skin reaction: 5
Cavia porcellus [30]
  Skin reaction: 0
Cavia porcellus [31]
  Skin reaction: 0
Cavia porcellus [15]
  Skin reaction: 0
Cavia porcellus [16]
  Skin reaction: 0
Cavia porcellus [32]
  Skin reaction: 0
